Assay results reported in ChEMBL document CHEMBL1152355, “Application of a 3,3-diphenylpentane skeleton as a multi-template for creation of HMG-CoA reductase inhibitors” (Bioorg Med Chem Lett, 2009).
Each block holds one compound with its values, some of them ahead of it.

Assays:
[1] = biological target: T1, 3-hydroxy-3-methylglutaryl-coenzyme A reductase (Rattus norvegicus, UniProt P51639); test: Inhibition of rat HMG-CoA reductase using 0.37 MBq DL-[3-14C]HMG-CoA
T1 sequence (P51639 whole entry): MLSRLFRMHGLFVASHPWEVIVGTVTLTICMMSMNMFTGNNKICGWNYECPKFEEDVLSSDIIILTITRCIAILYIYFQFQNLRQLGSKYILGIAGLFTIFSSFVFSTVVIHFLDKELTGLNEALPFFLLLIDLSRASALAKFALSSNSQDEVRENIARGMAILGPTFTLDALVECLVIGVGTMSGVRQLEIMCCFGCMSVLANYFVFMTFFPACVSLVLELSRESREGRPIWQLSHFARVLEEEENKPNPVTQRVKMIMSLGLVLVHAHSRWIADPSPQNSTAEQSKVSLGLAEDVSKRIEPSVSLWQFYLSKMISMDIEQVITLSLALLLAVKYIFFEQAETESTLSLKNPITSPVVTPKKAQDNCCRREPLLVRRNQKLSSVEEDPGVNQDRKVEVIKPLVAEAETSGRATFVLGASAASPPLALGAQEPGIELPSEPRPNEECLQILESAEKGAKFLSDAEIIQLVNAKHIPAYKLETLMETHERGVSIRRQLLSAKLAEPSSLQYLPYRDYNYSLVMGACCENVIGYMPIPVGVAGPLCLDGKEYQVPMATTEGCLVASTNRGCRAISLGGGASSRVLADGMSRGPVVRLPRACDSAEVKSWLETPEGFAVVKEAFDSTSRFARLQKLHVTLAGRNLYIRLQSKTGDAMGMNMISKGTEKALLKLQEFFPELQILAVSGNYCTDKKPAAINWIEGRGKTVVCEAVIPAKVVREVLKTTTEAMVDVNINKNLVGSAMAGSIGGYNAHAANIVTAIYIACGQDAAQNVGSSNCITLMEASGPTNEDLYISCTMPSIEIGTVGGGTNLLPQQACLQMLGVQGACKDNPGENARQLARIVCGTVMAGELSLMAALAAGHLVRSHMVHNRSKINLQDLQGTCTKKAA
Summary of the method: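 Method B used the lower substrate level, 0.37 MBq DL-[3-14C]HMG-CoA, with rat microsomal fraction (10 mg protein) at 37 °C for 30 min. Stopped with 2 M HCl, with conversion to mevalonolactone. Separation was on silica TLC with acetone/benzene 1:1, and radioactivity per spot was quantified by bioimaging. The IC50 was taken from this readout.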

[2] = biological target: T1, 3-hydroxy-3-methylglutaryl-coenzyme A reductase; test: Inhibition of rat HMG-CoA reductase at 100 mM using 3.7 MBq DL-[3-14C]HMG-CoA
Summary of the method: (§1)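 Rat HMG-CoA reductase (method A): 3.7 MBq DL-[3-14C]HMG-CoA with 10 mg microsomal protein, 37 °C for 30 min. The reaction was stopped with 2 M HCl and metabolites were converted to mevalonolactone. Products were separated by silica TLC in acetone/benzene (1:1 v/v), and spot radioactivity was read by bioimaging analyzer.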

[3] = biological target: T1, 3-hydroxy-3-methylglutaryl-coenzyme A reductase; test: Inhibition of rat HMG-CoA reductase using 3.7 MBq DL-[3-14C]HMG-CoA; summary of the method: as §1

SMILES: CCC(CC)(c1ccc(F)cc1)c1ccc(/C=C/[C@@H](O)C[C@@H](O)CC(=O)[O-])cc1.[Na+]
IC50 [2]: Not Active

SMILES: CCC(CC)(c1cccc(F)c1)c1ccc(/C=C/[C@@H](O)C[C@@H](O)CC(=O)O)c(C(C)C)c1
IC50 [3]: 92000 nM

SMILES: CCC(CC)(c1ccccc1)c1ccc(/C=C/[C@@H](O)C[C@@H](O)CC(=O)O)c(-c2ccc(F)cc2)c1
IC50 [1]: 150 nM

Results, then the compound that gave them:

IC50 [1]: 40 nM
SMILES: CC[C@H](C)C(=O)O[C@H]1CCC=C2C=C[C@H](C)[C@H](CC[C@@H]3C[C@@H](O)CC(=O)O3)[C@H]21 [MEVASTATIN]

IC50 [1]: 1800 nM
SMILES: CCC(CC)(c1ccccc1)c1ccc(/C=C/[C@@H](O)C[C@@H](O)CC(=O)O)c(C(C)C)c1
